# Source: publication PMC4111141 (Bioorganic & medicinal chemistry letters, 2014)
# Target: T1, Orco derived from Drosophila melanogaster (DmOrco) (Drosophila melanogaster, UniProt Q9VNB5)
# T1 sequence (Q9VNB5 1-486): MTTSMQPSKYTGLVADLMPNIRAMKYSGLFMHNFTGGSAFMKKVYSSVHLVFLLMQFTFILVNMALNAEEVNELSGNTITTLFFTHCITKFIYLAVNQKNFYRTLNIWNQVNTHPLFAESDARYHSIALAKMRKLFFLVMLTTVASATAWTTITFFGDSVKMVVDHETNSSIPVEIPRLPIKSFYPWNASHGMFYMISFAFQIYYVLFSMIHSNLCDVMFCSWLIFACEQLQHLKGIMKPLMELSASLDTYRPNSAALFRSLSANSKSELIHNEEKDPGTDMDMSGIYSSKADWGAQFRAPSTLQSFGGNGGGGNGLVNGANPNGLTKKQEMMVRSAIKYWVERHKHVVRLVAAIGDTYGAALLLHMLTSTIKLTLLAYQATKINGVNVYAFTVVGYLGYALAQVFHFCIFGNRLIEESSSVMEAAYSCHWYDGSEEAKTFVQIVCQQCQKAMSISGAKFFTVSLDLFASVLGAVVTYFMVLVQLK
# Experiment: high-throughput calcium mobilization/imaging assay for Orco agonist activity
# Format: cell-based
# Conditions: HEK293 cells stably expressing DmOrco; for % VUAA1 efficacy: maximum agonism of the compound, normalized to the activity of VUAA1; for EC50: mean result of 4 experiments, LA = Low agonism, agonism only at the highest concentration tested, no EC50 could be calculated
# Method in brief: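 HEK293 cells stably expressing Drosophila melanogaster Orco, alone or in some cases with tuning OR subunits. Calcium mobilization/imaging read in high-throughput format across increasing test compound concentrations. EC50 and maximal agonism were taken from concentration-response curves. Maximal agonism was expressed as a percentage of reference agonist VUAA1 activity. Values are the mean of 4 experiments.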
SMILES,% VUAA1 efficacy,EC50,EC50 (listed as VUAA1),Orco agonist activity (in words)
CCc1ccc(NC(=O)CSc2nnc(-c3cccnc3)n2CC)cc1 [6a],100%,35.1 µM,35 µM,–
CCn1c(SCC(=O)Nc2ccc(Br)cc2)nnc1-c1cccnc1 [6j],No agonism,–,–,–
CCc1cccc(NC(=O)CSc2nnc(-c3cccnc3)n2CC)c1 [6b],No agonism,–,–,completely abrogated activity
